The list is not random: actives were taken first. Their share in the collection is about 12%.
bCat nuc transl: modulators of beta-catenin nuclear translocation, primary screen, imaging, HeLa cells, immunofluorescence, high-content | nuclear translocation activity, % at 5 µM | AID 1665, 2009 | 190,000 tested, 0.3% active;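 active = nuclear translocation activity above 50% at 5 µM, with a well cell count of 50 or more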;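 note: per-cell ratio of nuclear to cytoplasmic median beta-catenin stain intensity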
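Test system: human HeLa cells, native beta-catenin. Compound dosing: 5 µM primary single dose, 0.1% DMSO, 0.02–20 µM confirmation series. Incubation: compound exposure 24 h at 37°C. Detection: beta-catenin immunostaining with DAPI counterstain, 20x imaging, 6 fields/well. Read-out basis: Nuclear/cytoplasmic beta-catenin signal ratio, % activation.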
CHOP inh: inhibitors of CHOP promoter induction, primary screen, cell-based, unfolded protein response, luciferase reporter; CHO-K1 CHOP-promoter luciferase, tunicamycin-induced, 15-18 h; inhibition, % at 10 µM; 220,000 tested, 3.8% active; AID 2732, 2010;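 active = compounds that reduced the stress-induced luciferase reporter signal by more than about 70% of percent inhibition, limit read from the data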
Dynein cargo inh: inhibitors of GR-EGFP nuclear translocation, primary screen, dynein cargo transport inhibitor project, imaging, high-content, 3617.4 mouse cells. z-score, hits read low. AID 1381, 2008. test concentration mostly 20 µM; stimulated with dexamethasone, 1 µM; stronger effect = lower value. 220,000 tested, 0.47% active;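 active = plate z-score of nuclear minus cytoplasmic receptor signal below a set negative limit, without overly bright fluorescence or cell loss, cut at about -3.5 in these data, passing the limit was not always enough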;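 note: z-score of nuclear minus cytoplasmic ring GR-EGFP intensity difference per well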
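Buffer or medium: tet-free, stripped-serum medium; reagent: dexamethasone at 1.0 µM final, 30 min; incubation: 48 h induction, 1 h compound, 30 min dex at 37 °C; measured by: formaldehyde fixation, Hoechst nuclear stain, 10x automated fluorescence imaging; read-out: nuclear-to-cytoplasmic GR-EGFP distribution per well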
Lmaj promast: Leishmania major promastigote growth inhibition, primary screen; Leishmania major promastigotes, resazurin fluorescence viability; inhibition, % at 10 µM; 200,000 tested, 9% active; in the data active = inhibition above about 50%;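 note: promastigotes grown with compound for 44 hours at 28 °C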
Autophagy mod: autophagy modulators in MEF cells, primary screen, imaging, high-content, MEF GFP-LC3 | MEF GFP-LC3 puncta imaging; test concentration mostly 10 µM | calls only at 10 µM (by protocol) | 190,000 tested, 0.98% active | AID 463193, 2010;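 active = percentage of spot-positive cells more than 3 SD above its plate mean, without a fluorescence outlier flag or 80% toxicity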
MT stabilizer: microtubule stabilizers in HeLa cells, primary screen, imaging, high-content imaging; % tubulin-high responders, % at 10 µM; 200,000 tested, 0.83% active; HeLa tubulin immunostaining HCS, 24 h; share of cells brighter than vehicle mean+2SD;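 active = plate Z-score above 3 for both tubulin-high and condensed-nucleus cell shares, with cell loss under 80%, at 10 µM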;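 note: anti alpha tubulin signal scored within the nucleus-defined area of each cell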
Numbers stand for hits; - = inactive; . = no result shown; + = active, no number.

SMILES | bCat nuc transl | CHOP inh | Dynein cargo inh | Lmaj promast | Autophagy mod | MT stabilizer
Cc1cc2nn(-c3cccc4ccccc34)nc2cc1N | - | - | - | - | - | -
O=C(Nc1ccc(Cl)cc1)/C(=C/c1ccc([N+](=O)[O-])cc1)c1nc2ccccc2s1 | - | 105 | - | 100 | - | 36
C/C(CCN1CCc2nc(-c3ccccc3)c(-c3ccccc3)cc2C1)=N\OC[C@@H](C)[C@H](OCc1ccccc1)C(C)C | . | - | - | - | - | -
O=C(c1ccc(C(=O)N2CCOCC2)nc1)N1CCOCC1 | . | - | - | - | - | -
CCN1CCC(CNCc2cn(-c3ccc(OC)cc3)nc2-c2ccccc2Cl)C1 (centres undefined) | - | - | - | 101 | - | -
O=C(NC1CCCC1)C(c1ccccc1)N(Cc1cccnc1)C(=O)Cc1cccs1 (centres undefined) | - | - | - | - | - | -
CCCCOc1ccc(CN(C)c2ncnc(N)n2)cc1 | - | - | - | - | - | 23
COc1ccc(N(C(=O)/C=C/c2ccc(OC)c(OC)c2)C2=CC3CCC(C2)N3C)cc1 (centres undefined) | - | - | - | 100.0 | - | -
CN(C)S(=O)(=O)c1ccc(C(=O)Nc2nnc(-c3ccc4c(c3)CCCC4)o2)cc1 | - | - | - | 98 | - | -
CCN1CCN(c2cc(C)c3cc(NC(=O)c4ccc(OC)c(OC)c4)ccc3n2)CC1 | . | - | - | 55 | + | -
COc1ccccc1COCC(O)CN(Cc1ccco1)Cc1ccccc1O (centres undefined) | - | - | - | 82 | - | -
CC(Sc1ccc(Cl)cc1)C(=O)Nc1ccccc1-c1ccccc1 (centres undefined) | - | 93 | - | - | - | -
CC(=O)c1cccc(NC(=O)COC(=O)C2=COCCO2)c1 | - | - | - | - | - | -
COc1ccc(CCNC(=O)CN(c2cc([N+](=O)[O-])ccc2OC)S(C)(=O)=O)cc1OC | - | - | - | - | - | -
Cc1cc(Br)ccc1OCC(=O)N(Cc1nc(-c2ccccc2)no1)C(C)C | - | 95 | - | - | - | -
COc1ccc(CCNC(=O)Cn2c(=O)[nH]c3ccsc3c2=O)cc1OC | - | - | - | - | - | -
COc1cccc(S(=O)(=O)NCc2ccc(C(=O)Nc3cccc(Cl)c3)cc2)c1 | - | 71 | - | - | - | -
Nc1nc(SCC(=O)Nc2cccc(Oc3ccccc3)c2)n[nH]1 | - | - | - | 56 | - | -
NNC(=O)c1ccc2nc(-c3ccc(Br)cc3)cn2c1 | - | - | - | 54 | - | -
CCN1CCN(c2cc(C)c3cc(NC(=O)c4cncc(Br)c4)ccc3n2)CC1 | - | - | - | 100 | - | -
CC1CCCN(C(=O)CSc2nc3ncccc3[nH]2)C1 (centres undefined) | - | - | - | - | + | -
Cc1cc(CNC(=S)Nc2ccc(Br)cc2Cl)nn1C | - | - | - | - | - | -
CCc1cc2cc3c(cc2nc1SCC(=O)N1CCN(C(=O)c2ccco2)CC1)OCO3 | - | - | - | 84 | - | -
CC(C)(C)c1ccc(C(=O)NC(=S)Nc2sc3c(c2C#N)CCC3)cc1 | - | - | - | - | - | -
CCn1c2ccc(/C(C)=N\O)cc2c2cc(/C(C)=N\O)ccc21 | - | - | - | 54 | - | -
SMILES | bCat nuc transl | CHOP inh | Dynein cargo inh | Lmaj promast | Autophagy mod | MT stabilizer
Clc1ccccc1OCCn1cnc2ccccc21 | - | - | - | - | - | -
C=CCN(c1ccccc1)S(=O)(=O)c1cccc(C(=O)OCC(=O)NC2CC2)c1 | - | - | - | - | + | -
COC(=O)c1c(NC(=O)c2ccccc2)sc2c1CC(C)(C)NC2(C)C | - | - | - | - | - | -
Fc1ccc2[nH]c3c(N4CCN(c5ccccc5)CC4)ncnc3c2c1 | - | - | - | - | - | -
O=[N+]([O-])c1ccc(Oc2ccc(S(=O)(=O)Nc3ccccc3)cc2)cc1 | . | 71 | - | 66 | - | -
COc1ccc(OC)c(NC(=O)Nc2cccc3ccccc23)c1 | . | - | - | - | - | -
O=C(O)c1cn(Cc2ccccc2Cl)c2ccc(S(=O)(=O)N3CCOCC3)cc2c1=O | - | - | - | - | - | -
O=C(NCc1ccccn1)c1ccc(CNS(=O)(=O)c2cccc(Cl)c2)cc1 | - | - | - | - | - | -
COC(=O)c1cc(C(=O)OC)cc(-n2c(C)cc(C(=O)COC(=O)CNS(=O)(=O)c3ccc(C)cc3)c2C)c1 | - | - | - | 90 | - | -
Nc1ccc(N2CCCCC2)c(S(=O)(=O)Nc2ccccc2Cl)c1 | - | - | - | . | . | .
CCOC(=O)c1c(-c2ccc(C)o2)csc1NC(=O)CN(C)CC(=O)Nc1ccc(C)cc1 | . | 89 | - | - | - | -
O=C(c1ccncc1)N1CCN(C2CCC(c3ccccc3)CC2)CC1 (centres undefined) | - | - | - | . | . | .
Nc1ccccc1C(=O)NCc1ccc(Cl)cc1 | - | - | - | - | - | -
COc1ccc(C(Nc2ccc(S(=O)(=O)NCC3CCCO3)cc2)C(=O)NC(C)(C)C)cc1OC (centres undefined) | - | - | - | - | - | -
COc1cccc(N/C(SC)=C(/C#N)C(=O)NCc2cccs2)c1 | - | - | - | - | - | -
Cc1ccccc1NC(=O)c1ccc(S(=O)(=O)N(C)C)cc1 | - | - | - | - | - | -
COc1ccc(/C(O)=C/c2nc3ccc(C(=O)NCCc4cccc(C)c4)cc3[nH]c2=O)cc1OC | - | 73 | - | - | - | -
COC(=O)C1=CN(Cc2ccc(OC)cc2)C=C(C(=O)OC)C1c1cccs1 | - | - | - | 100 | - | -
CC1CCCCN1C(=O)COc1ccc(F)cc1 (centres undefined) | - | - | - | - | - | -
Cc1cc(C)n(CC(O)COc2c(C)cccc2C)n1 (centres undefined) | - | - | - | - | - | -
COc1cccc(C(=O)Nc2cccc3c2ccc2cccn23)c1 | - | - | - | - | - | -
COc1ccc(Cl)cc1NC(=O)CN(C)CC(=O)Nc1ccccc1N1CCOCC1 | 86 | - | - | 54 | - | 22
O=S(=O)(c1ccc(OCC(O)CN2CCC(Cc3ccccc3)CC2)cc1)N1CCOCC1 (centres undefined) | - | - | - | 99.7 | - | -
Cc1ccc(NC(NC(=O)c2ccccn2)C(Cl)(Cl)Cl)cc1 (centres undefined) | . | - | - | - | - | -
COc1ccc(-n2cc(CNCCN3CCOC3=O)c(-c3ccccc3Cl)n2)cc1 | - | - | - | . | . | .

Compound activity deposited in PubChem by several laboratories.
